ChEMBL document CHEMBL1124565, “Synthesis and receptor affinities of some conformationally restricted analogues of the dopamine D1 selective ligand (5R)-8-chloro-2,3,4,5-tetrahydro-3-methyl-5-phenyl- 1H-3-benzazepin-7-ol” (J Med Chem, 1989)
pKi: −log10 of the molar value.

Tests used:
D(1A) dopamine receptor [1] = molecular target: T1, D(1A) dopamine receptor (Rattus norvegicus, UniProt P18901); assay: Inhibition of [3H]SCH-23390 binding to rat striatal homogenate dopamine receptor D1
In short: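 Pooled striatal membranes from male Sprague-Dawley rats (150-250 g), washed twice by homogenization/centrifugation (20000g, 10 min) in 50 mM Tris-HCl pH 7.4, final buffer adding 120 mM NaCl, 5 mM CaCl2, 1 mM MgCl2. Test agents at various concentrations compete with [3H]SCH 23390; triplicate, 37 °C for 20 min, rapid GF/B filtration, liquid scintillation counting.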

D(2) dopamine receptor [2] = molecular target: T2, D(2) dopamine receptor (Rattus norvegicus, UniProt P61169); assay: Displacement of [3H]spiperone from rat striatal homogenate dopamine receptor D2
In short: (§1)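 Striatum from male Sprague-Dawley rats (150-250 g), homogenized in ice-cold 50 mM Tris-HCl pH 7.4, centrifuged 20000g 10 min twice, resuspended in Tris buffer with 120 mM NaCl, 5 mM CaCl2, 1 mM MgCl2. Competition against [3H]spiperone (final approximately 0.3 nM), triplicate tubes, 37 °C 20 min, vacuum filtration over GF/B with ice-cold buffer rinses, scintillation counting.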

D(2) dopamine receptor [3] = molecular target: T2, D(2) dopamine receptor; assay: In vitro affinity of compound towards Dopamine receptor D2 was determined by measuring their ability to displace [3H]spiperone from rat striatal homogenates; in short: as §1
D(1A) dopamine receptor [4] = molecular target: T1, D(1A) dopamine receptor; assay: In vitro affinity of compound towards dopamine (D1) receptor was determined by measuring their ability to displace [3H]SCH-23,390 from rat striatal homogenates

T2 sequence (P61169 whole entry): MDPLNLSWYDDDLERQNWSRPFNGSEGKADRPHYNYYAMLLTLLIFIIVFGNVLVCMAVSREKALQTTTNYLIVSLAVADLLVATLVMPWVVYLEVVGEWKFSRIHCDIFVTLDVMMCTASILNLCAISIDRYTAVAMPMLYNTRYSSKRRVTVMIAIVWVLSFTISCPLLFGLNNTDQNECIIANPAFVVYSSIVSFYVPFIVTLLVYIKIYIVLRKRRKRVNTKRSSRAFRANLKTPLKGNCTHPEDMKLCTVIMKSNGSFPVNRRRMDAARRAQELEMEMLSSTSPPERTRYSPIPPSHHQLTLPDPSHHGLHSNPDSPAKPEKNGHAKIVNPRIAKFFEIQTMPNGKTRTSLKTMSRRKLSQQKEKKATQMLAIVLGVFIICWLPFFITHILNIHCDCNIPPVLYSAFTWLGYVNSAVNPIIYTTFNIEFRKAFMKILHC
T1 sequence (P18901 whole entry): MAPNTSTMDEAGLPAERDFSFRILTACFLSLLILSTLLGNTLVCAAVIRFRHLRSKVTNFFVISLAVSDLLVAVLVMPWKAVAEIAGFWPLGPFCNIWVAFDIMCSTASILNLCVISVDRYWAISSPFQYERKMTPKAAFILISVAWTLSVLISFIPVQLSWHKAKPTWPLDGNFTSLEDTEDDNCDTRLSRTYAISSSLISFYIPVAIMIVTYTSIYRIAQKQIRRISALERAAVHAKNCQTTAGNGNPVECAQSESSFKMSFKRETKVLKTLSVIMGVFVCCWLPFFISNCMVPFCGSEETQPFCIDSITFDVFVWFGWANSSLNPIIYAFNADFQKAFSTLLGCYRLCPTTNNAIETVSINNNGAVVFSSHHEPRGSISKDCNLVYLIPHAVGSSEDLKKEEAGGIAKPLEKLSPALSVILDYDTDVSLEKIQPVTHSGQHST

| Structure (SMILES) | pKi (D(1A) dopamine receptor [1]) | pKi (D(2) dopamine receptor [2]) | pKi (D(2) dopamine receptor [3]) | pKi (D(1A) dopamine receptor [4]) |
| --- | --- | --- | --- | --- |
| COc1cc2c(cc1O)[C@H]1c3ccccc3CC[C@@H]1N(C)CC2 | 7.63 | 5.61 |  |  |
| CN1CCc2cc(Cl)c(O)cc2[C@H]2c3ccccc3CC[C@H]21 | 6.05 |  |  |  |
| COc1cc2c(cc1O)[C@@H]1c3ccccc3CC[C@@H]1N(C)CC2 | 5.38 | < 4.00 |  |  |
| COc1cc2c(cc1O)CCN(C)[C@H]1CCc3ccccc3[C@H]21 | 5.78 | 5.19 |  |  |
| CN1CCc2ccc(O)cc2[C@H]2c3ccccc3CC[C@@H]21 | 7.14 | 5.10 |  |  |
| CN1CCc2cc(O)c(O)cc2[C@@H]2c3ccccc3CC[C@@H]21 |  |  | < 4.00 | 5.76 |
| COc1cc2c(cc1O)CCN(C)[C@H]1CCc3ccccc3[C@@H]21 | 4.61 | < 4.00 |  |  |
| CN1CCc2cc(O)c(O)cc2[C@H]2c3ccccc3CC[C@@H]21 |  |  | 5.62 | 7.17 |
| CN1CCc2cc(Cl)c(O)cc2[C@@H]2c3ccccc3CC[C@@H]21 | 6.29 |  |  |  |
| Cc1cc2c(cc1O)[C@H]1c3ccccc3CC[C@@H]1N(C)CC2 | 8.15 | 5.82 |  |  |
| CN1CCc2cc(Cl)c(O)cc2[C@@H]2c3ccccc3CC[C@H]21 | 6.27 |  |  |  |
| CN1CCc2cc(Cl)c(O)cc2[C@@H]2c3ccccc3CC[C@@H]21 (relative stereo) | 6.32 |  |  |  |
| CN1CCc2cc(Cl)c(O)cc2C2c3ccccc3CCC21 (trans isomer) | 8.48 |  |  |  |
| CN1CCc2cc(Cl)c(O)cc2[C@H]2c3ccccc3CC[C@@H]21 [ECOPIPAM] | 8.72 |  |  |  |
